Laboratory results from ChEMBL document CHEMBL1158990, “New cytotoxic lupane lactones from Kokoona ochracea” (1991).
In brackets after ≈: the same amount, converted by molar mass.

Key:
Type in all cases: functional
[1] = Cytotoxicity against human UISO-BCA1 cells after 72 hrs; settings: UISO-BCA1, 72 h, read-out: ED50 (the source's name)
Method in brief: (§1)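 In vitro growth-inhibition assay with a 72 h compound exposure. ED50 in µg/ml is the concentration that inhibits cell growth by 50%.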

[2] = Cytotoxicity against human KB3 cells after 72 hrs; settings: KB3, 72 h, read-out: ED50 (the source's name); method in brief: as §1
[3] = Cytotoxicity against human UISO-MEL2 cells after 72 hrs; settings: UISO-MEL2, 72 h, read-out: ED50 (the source's name); method in brief: as §1
[4] = Cytotoxicity against human KBV1 cells after 72 hrs; settings: KB-V1, 72 h, read-out: ED50 (the source's name)
[5] = tested on: HT-1080; assay: Cytotoxicity against human HT1080 cells after 72 hrs; settings: HT-1080, 72 h, read-out: ED50 (the source's name); method in brief: as §1
[6] = Cytotoxicity against human UISO-LUC1 cells after 72 hrs; settings: UISO-LUC1, 72 h, read-out: ED50 (the source's name); method in brief: as §1
[7] = tested on: P388; assay: Cytotoxicity against mouse P388 cells after 48 hrs; settings: P388, 48 h, read-out: ED50 (the source's name)
Method in brief: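 Cultured murine P-388 leukemia cells were treated with compound for 48 h. The read-out is cell growth inhibition, and ED50 in µg/ml is the concentration producing 50% inhibition.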

[8] = Cytotoxicity against human UISO-COL2 cells after 72 hrs; settings: UISO-COL2, 72 h, read-out: ED50 (the source's name); method in brief: as §1

| Compound | EC50 [1] [µg/mL] | EC50 [2] [µg/mL] | EC50 [3] [µg/mL] | EC50 [4] [µg/mL] | EC50 [5] [µg/mL] | EC50 [6] [µg/mL] | EC50 [7] [µg/mL] | EC50 [8] [µg/mL] |
| --- | --- | --- | --- | --- | --- | --- | --- | --- |
| CC1(C)C(=O)CC[C@]2(C)[C@H]3CC[C@H]4[C@@H]5[C@H]6[C@@H](C[C@]5(C)CC[C@@]4(C)[C@]3(C)CC[C@@H]12)OC(=O)[C@@]61CO1 | > 20 | 5.2 (≈ 11.1 µM) | > 20 | > 20 | > 20 | > 20 | 7.8 (≈ 16.6 µM) | > 20 |
| C=C1C(=O)O[C@@H]2C[C@]3(C)CC[C@]4(C)[C@H](CC[C@@H]5[C@@]6(C)CCC(=O)C(C)(C)[C@@H]6CC[C@]54C)[C@H]3[C@H]12 [OCHRACEOLIDE A] | 10 (≈ 22.1 µM) | 2.7 (≈ 5.96 µM) | 8.3 (≈ 18.3 µM) | > 20 | 9.6 (≈ 21.2 µM) | 12 (≈ 26.5 µM) | 0.26 (≈ 0.574 µM) | 6.8 (≈ 15 µM) |
| C=C1C(=O)O[C@@H]2C[C@]3(C)CC[C@]4(C)[C@@H](CC[C@@H]5[C@@]6(C)CCC(=O)C(C)(C)[C@@H]6C(=O)C[C@]54C)[C@@H]3[C@H]12 [OCHRACEOLIDE C] | 4.5 (≈ 9.64 µM) | 5.5 (≈ 11.8 µM) | 8.3 (≈ 17.8 µM) | > 20 | 8.6 (≈ 18.4 µM) | 12 (≈ 25.7 µM) | 0.53 (≈ 1.14 µM) | 9.2 (≈ 19.7 µM) |
